In ChEMBL document CHEMBL1155070, “New endomorphin analogues containing alicyclic beta-amino acids: influence on bioactive conformation and pharmacological profile” (J Med Chem, 2008):

Assays:
[1] = biological target: Delta-type opioid receptor (Rattus norvegicus, UniProt P33533); assay: Displacement of [3H]Ile5,6deltorphin-2 from delta opioid receptor in Wistar rat brain
How it was run: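 Competition binding on crude male Wistar rat forebrain membranes (0.2-0.5 mg protein/tube) in 50 mM Tris-HCl pH 7.4. Filtration, scintillation counting. Ki from nonlinear fit plus Cheng-Prusoff. Mean ± SEM, ≥3 independent runs in duplicate.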

[2] = (§1) Half life in rat brain membrane homogenate; type: ADME
Rattus norvegicus = species on record: Rattus norvegicus; assay: as §1; type: ADME

Sequence of Delta-type opioid receptor (P33533 whole entry): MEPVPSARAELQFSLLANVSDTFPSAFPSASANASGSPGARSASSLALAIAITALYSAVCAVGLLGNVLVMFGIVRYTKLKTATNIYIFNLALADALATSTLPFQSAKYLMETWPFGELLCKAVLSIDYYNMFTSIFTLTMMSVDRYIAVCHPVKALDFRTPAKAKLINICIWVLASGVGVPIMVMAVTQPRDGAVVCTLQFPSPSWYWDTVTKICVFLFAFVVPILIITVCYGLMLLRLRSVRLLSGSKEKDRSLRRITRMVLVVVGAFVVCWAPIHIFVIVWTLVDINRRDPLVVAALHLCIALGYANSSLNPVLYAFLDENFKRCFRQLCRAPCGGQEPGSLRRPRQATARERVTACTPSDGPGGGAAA

Compound	Ki [1] [µM]	half-life [2] [h]	t1/2 (Rattus norvegicus) [h]
NC(=O)[C@H](Cc1ccccc1)NC(=O)[C@H](Cc1ccccc1)NC(=O)[C@@H]1CCC[C@@H]1NC(=O)[C@@H](N)Cc1ccc(O)cc1	> 10	–	–
NC(=O)[C@H](Cc1ccccc1)NC(=O)[C@H](Cc1ccccc1)NC(=O)[C@H]1CCC[C@H]1NC(=O)[C@@H](N)Cc1ccc(O)cc1	4.8	> 12	–
NC(=O)[C@H](Cc1ccccc1)NC(=O)[C@H](Cc1ccccc1)NC(=O)[C@H]1CCCC[C@H]1NC(=O)[C@@H](N)Cc1ccc(O)cc1	0.812	> 12	–
NC(=O)[C@H](Cc1ccccc1)NC(=O)[C@H](Cc1ccccc1)NC(=O)[C@@H]1CCCC[C@@H]1NC(=O)[C@@H](N)Cc1ccc(O)cc1	> 10	–	–
NC(=O)[C@H](Cc1ccccc1)NC(=O)[C@H](Cc1c[nH]c2ccccc12)NC(=O)[C@H]1CCC[C@@H]1NC(=O)[C@@H](N)Cc1ccc(O)cc1	3.08	–	–
NC(=O)[C@H](Cc1ccccc1)NC(=O)[C@H](Cc1ccccc1)NC(=O)[C@@H]1CCCC[C@H]1NC(=O)[C@@H](N)Cc1ccc(O)cc1	0.439	–	–
NC(=O)[C@H](Cc1ccccc1)NC(=O)[C@H](Cc1c[nH]c2ccccc12)NC(=O)[C@@H]1CCCC[C@H]1NC(=O)[C@@H](N)Cc1ccc(O)cc1	> 10	–	–
NC(=O)[C@H](Cc1ccccc1)NC(=O)[C@H](Cc1c[nH]c2ccccc12)NC(=O)[C@H]1CCCC[C@H]1NC(=O)[C@@H](N)Cc1ccc(O)cc1	2.76	> 12	–
NC(=O)[C@H](Cc1ccccc1)NC(=O)[C@H](Cc1ccccc1)NC(=O)[C@H]1CCCC[C@@H]1NC(=O)[C@@H](N)Cc1ccc(O)cc1	> 10	–	–
NC(=O)[C@H](Cc1ccccc1)NC(=O)[C@H](Cc1ccccc1)NC(=O)[C@H]1CCC[C@@H]1NC(=O)[C@@H](N)Cc1ccc(O)cc1	4.23	–	–
NC(=O)[C@H](Cc1ccccc1)NC(=O)[C@H](Cc1c[nH]c2ccccc12)NC(=O)[C@H]1CCCC[C@@H]1NC(=O)[C@@H](N)Cc1ccc(O)cc1	9.62	–	–
NC(=O)[C@H](Cc1ccccc1)NC(=O)[C@H](Cc1c[nH]c2ccccc12)NC(=O)[C@@H]1CCCC[C@@H]1NC(=O)[C@@H](N)Cc1ccc(O)cc1	> 10	–	–
NC(=O)[C@H](Cc1ccccc1)NC(=O)[C@H](Cc1c[nH]c2ccccc12)NC(=O)[C@@H]1CCC[C@@H]1NC(=O)[C@@H](N)Cc1ccc(O)cc1	> 10	–	–
NC(=O)[C@H](Cc1ccccc1)NC(=O)[C@H](Cc1ccccc1)NC(=O)[C@@H]1CCC[C@H]1NC(=O)[C@@H](N)Cc1ccc(O)cc1	1.41	–	–
NC(=O)[C@H](Cc1ccccc1)NC(=O)[C@H](Cc1c[nH]c2ccccc12)NC(=O)[C@H]1CCC[C@H]1NC(=O)[C@@H](N)Cc1ccc(O)cc1	1.34	> 12	–
NC(=O)[C@H](Cc1ccccc1)NC(=O)[C@H](Cc1c[nH]c2ccccc12)NC(=O)[C@@H]1CCC[C@H]1NC(=O)[C@@H](N)Cc1ccc(O)cc1	0.67	–	–
NC(=O)[C@H](Cc1ccccc1)NC(=O)[C@H](Cc1ccccc1)NC(=O)[C@@H]1CCCN1C(=O)[C@@H](N)Cc1ccc(O)cc1 [ENDOMORPHIN 2]	–	–	3.8
NC(=O)[C@H](Cc1ccccc1)NC(=O)[C@H](Cc1c[nH]c2ccccc12)NC(=O)[C@@H]1CCCN1C(=O)[C@@H](N)Cc1ccc(O)cc1 [ENDOMORPHIN-1]	–	–	4.9
